A word on the MIC: it is the smallest concentration in the dilution series that meets the test's criterion for growth inhibition.

The values that follow come from ChEMBL document CHEMBL1155086, “Synthesis and evaluation of antitubercular activity of glycosyl thio- and sulfonyl acetamide derivatives” (Bioorg Med Chem Lett, 2008).

For series [1], the system named is Mycobacterium tuberculosis. In words: Antitubercular activity against Mycobacterium tuberculosis H37Rv after 4 weeks by agar dilution method. In kind it is functional. As to conditions: 672 h. The essentials:
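Proportion method on agar: serial twofold dilutions mixed into warm Middlebrook 7H10 agar and set as slants. Each slant surface inoculated with 10⁵ CFU of M. tuberculosis H37Rv in 10 µL, then incubated at 37 °C for 4 weeks. MIC (µg/mL) taken as the lowest concentration giving complete inhibition of colony growth. Rifampicin and isoniazid served as reference drugs.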

Series [2] in a line: Cytotoxicity against african green monkey Vero C1008 cells. In kind it is cell-based. The following applies: chlorocebus sabaeus. The essentials: (§1)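 MTS (Mosmann-type) viability assay. 10⁴ cells/well in DME with 10% foetal bovine serum plus antibiotics were pre-incubated 24 h at 37 °C, 5% CO2. Medium was then replaced with serial dilutions of compound, a standard toxic compound or DMSO, and incubated a further 24 h. MTS was added and absorbance read at 490 nm after 2 h. DMSO wells were set as 100% viability.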

Series [3] is described as follows: Cytotoxicity against mouse bone marrow derived macrophages. The following applies: macrophage. In kind it is cell-based. Put shortly:
as §1

≈ marks a conversion by molar mass, not a printed value. Some results are limits rather than exact numbers.

On to `CC(=O)OC[C@H]1O[C@@H](SCC(N)=O)[C@H](OC(C)=O)[C@@H](OC(C)=O)[C@@H]1O[C@H]1O[C@H](COC(C)=O)[C@@H](OC(C)=O)[C@H](OC(C)=O)[C@H]1OC(C)=O`, for which the MIC in series [1] is above 12.5 µg/mL.
The compound `CC(=O)OC[C@H]1O[C@@H](SCC(N)=O)[C@H](OC(C)=O)[C@@H](OC(C)=O)[C@H]1OC(C)=O` registered an MIC in series [1] of 1.56 µg/mL (≈ 3.7 µM). Also, the Activity result in series [2] and in series [3] was “Non-toxic” each time.
On to `CCCCCCCCNC(=O)CS(=O)(=O)[C@@H]1O[C@H](COC(C)=O)[C@@H](O[C@@H]2O[C@H](COC(C)=O)[C@H](OC(C)=O)[C@H](OC(C)=O)[C@H]2OC(C)=O)[C@H](OC(C)=O)[C@H]1OC(C)=O`, for which, in series [1], the MIC was above 12.5 µg/mL.
`CC(=O)O[C@@H]1[C@H](OC(C)=O)[C@H](OC(C)=O)CO[C@H]1S(=O)(=O)CC(N)=O` registered an MIC in series [1] of 6.25 µg/mL (≈ 16.4 µM). Further, the Activity result in series [2] and in series [3] was “Non-toxic” each time.
For the compound `CC(=O)OC[C@H]1O[C@@H](SCC(N)=O)[C@@H](OC(C)=O)[C@@H](OC(C)=O)[C@@H]1OC(C)=O`, the MIC in series [1] was 3.12 µg/mL (≈ 7.42 µM). Further, the Activity result in series [2] and in series [3] was “Non-toxic” each time.
Consider `CC(=O)OC[C@H]1O[C@@H](O[C@H]2[C@H](OC(C)=O)[C@@H](OC(C)=O)[C@H](S(=O)(=O)CC(N)=O)O[C@@H]2COC(C)=O)[C@H](OC(C)=O)[C@@H](OC(C)=O)[C@H]1OC(C)=O`, for which, in series [1], the MIC was 3.12 µg/mL (≈ 4.21 µM). Further, the Activity result in series [2] and in series [3] was “Non-toxic” in each case.
As for `CCCCCCCCCCCCNC(=O)CS(=O)(=O)[C@@H]1O[C@H](COC(C)=O)[C@@H](O[C@@H]2O[C@H](COC(C)=O)[C@H](OC(C)=O)[C@H](OC(C)=O)[C@H]2OC(C)=O)[C@H](OC(C)=O)[C@H]1OC(C)=O`, the minimal inhibitory concentration (MIC) in series [1] was above 12.5 µg/mL.
Consider `CC(=O)O[C@@H]1[C@@H](OC(C)=O)[C@H](OC(C)=O)CO[C@H]1S(=O)(=O)CC(N)=O`, for which the MIC in series [1] came to 12.5 µg/mL (≈ 32.8 µM).
As for `CC(=O)OC[C@H]1O[C@@H](SCC(N)=O)[C@H](OC(C)=O)[C@@H](OC(C)=O)[C@@H]1O[C@@H]1O[C@H](COC(C)=O)[C@@H](OC(C)=O)[C@H](OC(C)=O)[C@H]1OC(C)=O`, in series [1], the MIC was above 12.5 µg/mL.
On to `CC(=O)O[C@H]1[C@H](OC(C)=O)[C@H](SCC(N)=O)OC[C@H]1OC(C)=O`, for which, in series [1], the minimum inhibitory concentration (MIC) was above 12.5 µg/mL.
In the case of `CCCCCCCCNC(=O)CS[C@@H]1O[C@H](COC(C)=O)[C@@H](OC(C)=O)[C@H](OC(C)=O)[C@H]1OC(C)=O`, in series [1], the MIC is above 12.5 µg/mL.
Same read-out and setting: then `CC(=O)OC[C@H]1O[C@@H](S(=O)(=O)CC(N)=O)[C@@H](OC(C)=O)[C@@H](OC(C)=O)[C@@H]1OC(C)=O`, with above 12.5 µg/mL; and `CCCCCCCCCCCCNC(=O)CS[C@@H]1O[C@H](COC(C)=O)[C@@H](OC(C)=O)[C@H](OC(C)=O)[C@H]1OC(C)=O`, with above 12.5 µg/mL.
In series [1], `CCCCCCCCCCCCNC(=O)CS[C@@H]1OC[C@@H](OC(C)=O)[C@@H](OC(C)=O)[C@@H]1OC(C)=O` returned an MIC of 3.12 µg/mL (≈ 6.04 µM). For the same compound, the Activity entry in series [2] and in series [3] was “Non-toxic” each time.
As to `CC(=O)OC[C@H]1O[C@@H](S(=O)(=O)CC(=O)NCc2ccccc2)[C@H](OC(C)=O)[C@@H](OC(C)=O)[C@@H]1OC(C)=O`, in series [1], 6.25 µg/mL (≈ 11.5 µM) was the least that counted as inhibitory (MIC). The Activity entry in series [2] and in series [3] was “Non-toxic” each time.
As to `CC(=O)OC[C@H]1O[C@@H](S(=O)(=O)CC(N)=O)[C@H](OC(C)=O)[C@@H](OC(C)=O)[C@H]1OC(C)=O`, in series [1], 3.12 µg/mL (≈ 6.89 µM) was the least that counted as inhibitory (MIC). Further, the Activity result in series [2] and in series [3] was “Non-toxic” each time.
The compound `CC(=O)OC[C@H]1O[C@@H](S(=O)(=O)CC(N)=O)[C@H](OC(C)=O)[C@@H](OC(C)=O)[C@@H]1O[C@H]1O[C@H](COC(C)=O)[C@@H](OC(C)=O)[C@H](OC(C)=O)[C@H]1OC(C)=O` showed an MIC in series [1] of 25 µg/mL (≈ 33.7 µM).
`CCCCCCCCCCCCNC(=O)CS[C@@H]1O[C@H](COC(C)=O)[C@@H](O[C@@H]2O[C@H](COC(C)=O)[C@H](OC(C)=O)[C@H](OC(C)=O)[C@H]2OC(C)=O)[C@H](OC(C)=O)[C@H]1OC(C)=O` yielded an MIC in series [1] above 12.5 µg/mL.
Compound `CCCCCCCCNC(=O)CS[C@@H]1O[C@H](COC(C)=O)[C@@H](O[C@@H]2O[C@H](COC(C)=O)[C@H](OC(C)=O)[C@H](OC(C)=O)[C@H]2OC(C)=O)[C@H](OC(C)=O)[C@H]1OC(C)=O` showed an MIC in series [1] above 12.5 µg/mL.
In series [1], `CCCCCCCCCCCCNC(=O)CS(=O)(=O)[C@@H]1OC[C@@H](OC(C)=O)[C@@H](OC(C)=O)[C@@H]1OC(C)=O` registered an MIC above 12.5 µg/mL.
`CC(=O)O[C@@H]1[C@@H](OC(C)=O)[C@H](SCC(N)=O)OC[C@H]1OC(C)=O`: in series [1], the minimal inhibitory concentration (MIC) was 12.5 µg/mL (≈ 35.8 µM).
In the case of `CC(=O)OC[C@H]1O[C@@H](SCC(=O)NCc2ccccc2)[C@H](OC(C)=O)[C@@H](OC(C)=O)[C@@H]1OC(C)=O`, the lowest concentration to inhibit growth in series [1] (MIC) was 6.25 µg/mL (≈ 12.2 µM).
Still for that read-out and setting: the same measure for `CC(=O)O[C@@H]1[C@H](OC(C)=O)[C@H](OC(C)=O)CO[C@H]1SCC(N)=O`: 12.5 µg/mL (≈ 35.8 µM).
On to `CC(=O)OC[C@H]1O[C@@H](SCC(N)=O)[C@H](OC(C)=O)[C@@H](OC(C)=O)[C@@H]1OC(C)=O`, for which the MIC in series [1] came out at 3.12 µg/mL (≈ 7.42 µM). The Activity entry in series [2] and in series [3] was “Non-toxic” each time.
Compound `CC(=O)OC[C@H]1O[C@@H](O[C@H]2[C@H](OC(C)=O)[C@@H](OC(C)=O)[C@H](SCC(N)=O)O[C@@H]2COC(C)=O)[C@H](OC(C)=O)[C@@H](OC(C)=O)[C@H]1OC(C)=O` gave an MIC in series [1] above 12.5 µg/mL.
For the compound `CCCCCCCCNC(=O)CS[C@@H]1OC[C@@H](OC(C)=O)[C@@H](OC(C)=O)[C@@H]1OC(C)=O`, the MIC in series [1] was above 12.5 µg/mL.
Turning to `CC(=O)OC[C@H]1O[C@@H](S(=O)(=O)CC(N)=O)[C@H](OC(C)=O)[C@@H](OC(C)=O)[C@@H]1OC(C)=O`, in series [1], inhibition of growth (MIC) required 3.12 µg/mL (≈ 6.89 µM). The Activity entry in series [2] and in series [3] was “Non-toxic” throughout.
`CCCCCCCCNC(=O)CS(=O)(=O)[C@@H]1OC[C@@H](OC(C)=O)[C@@H](OC(C)=O)[C@@H]1OC(C)=O`: the MIC in series [1] is above 12.5 µg/mL.
The compound `CC(=O)O[C@H]1[C@H](OC(C)=O)[C@H](OC(C)=O)CO[C@H]1S(=O)(=O)CC(N)=O` gave an MIC in series [1] of 12.5 µg/mL (≈ 32.8 µM).
On to `CCCCCCCCCCCCNC(=O)CS(=O)(=O)[C@@H]1O[C@H](COC(C)=O)[C@@H](OC(C)=O)[C@H](OC(C)=O)[C@H]1OC(C)=O`, for which the MIC in series [1] was above 12.5 µg/mL.
`CC(=O)OC[C@H]1O[C@@H](S(=O)(=O)CC(N)=O)[C@H](OC(C)=O)[C@@H](OC(C)=O)[C@@H]1O[C@@H]1O[C@H](COC(C)=O)[C@@H](OC(C)=O)[C@H](OC(C)=O)[C@H]1OC(C)=O`: the MIC in series [1] is 25 µg/mL (≈ 33.7 µM).
Still for that read-out and setting: then `CCCCCCCCNC(=O)CS(=O)(=O)[C@@H]1O[C@H](COC(C)=O)[C@@H](OC(C)=O)[C@H](OC(C)=O)[C@H]1OC(C)=O`, with above 12.5 µg/mL.
